Source: article PMC3513776 (Journal of molecular recognition : JMR, 2012)

What was measured:
[1] = target: F1*S variant of human AGP (Homo sapiens, UniProt P02763); assay: ITC of drug binding to the separated F1*S variant of AGP; settings: 30°C
Method in brief: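 F1*S variant resolved from re-purified commercial human AGP on copper(II) IMAC (20 mM HEPES pH 7.4 load; 0→100% 300 mM imidazole, 1 mL/min). Degassed protein (140 μM, 20 mM HEPES pH 7.4) titrated with 5→16 mM drug in dialysate, 240 s intervals, 360 rpm, 30°C. Drug-into-buffer dilution heat subtracted. Integrated peaks vs molar ratio fitted by Marquardt for n, Ka, ΔH.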

A variant of human AGP = A variant of human AGP (Homo sapiens, UniProt P19652); assay: ITC of drug binding to the separated A variant of AGP; settings: 30°C
[2] = cited from earlier work
[3] = system: A and F1*S variants of human AGP; settings: cited from earlier work
human AGP = assay: Isothermal titration calorimetry; format: binding; settings: ITC, 30°C, heterogeneous AGP preparation

CN(C)CCC=C1c2ccccc2CCc2ccccc21 [amitriptyline]
thermodynamic binding signature ([1]; F1*S variant): comparable enthalpy and entropy gains
lower binding affinity of the F1*S variant (vs A variant) ([1]; separated variants): 4 fold
thermodynamic binding signature (A variant of human AGP; A variant): dominant favorable entropy gain and a smaller, albeit favorable enthalpy gain
greater affinity for the A variant compared to the F1*S variant (A variant of human AGP; separated variants): 4 fold
pKa of the N,N-dimethylpropan-1-amine side chain [2]: 9.2
difference in affinity between A and F1*S [3]: > 20 fold

CN(C)CCCN1c2ccccc2Sc2ccc(Cl)cc21 [chlorpromazine]
binding energetics, A versus F1*S variant (A variant of human AGP; separated variants): comparable for both variants
affinity for both variants [3]: comparable

CC(C)N(CCC(C(N)=O)(c1ccccc1)c1ccccn1)C(C)C (stereo not drawn) [disopyramide]
affinity for the F1*S [3]: very low
variant selectivity of binding [3]: selectively bind to the A variant

CN(C)CC/C=C1\c2ccccc2CSc2ccccc21 [dothepin]
lower affinity for AGP compared to amitriptyline (human AGP): ~ 2.5 fold

CN1CCN2c3ccccc3Cc3ccccc3C2C1 (stereo not drawn) [miaserine]
lower affinity for AGP compared to amitriptyline (human AGP): ~ 6 fold
